Test results published in ChEMBL document CHEMBL4342478, “Discovery of Potent N-Ethylurea Pyrazole Derivatives as Dual Inhibitors of Trypanosoma brucei and Trypanosoma cruzi” (ACS Med Chem Lett, 2020).
≈ marks a conversion by molar mass, not a printed value. Calls of active or inactive are those of the source. The rule behind the calls is not given here.

What was measured:
[1] = system: Trypanosoma brucei brucei; assay: Antitrypanosomal activity against Trypanosoma brucei brucei BS427 after 48 hrs by resazurin dye based fluorescence assay; assay type: functional, organism-based
Summary of the method: (§1)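 IC50 values are the mean of two independent experiments. The T. b. brucei assay uses free parasites. The T. cruzi assay uses intracellular parasites in H9c2 host cells.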

[2] = Selectivity index, ratio of IC50 for human HEK293 cells incubated for 69 hrs by resazurin dye based fluorescence analysis to IC50 for antitrypanosomal activity against Trypanosoma brucei brucei BS427; assay type: toxicity; conditions: read-out: Ratio IC50
Trypanosoma cruzi [3] = assay: Antitrypanosomal activity against Trypanosoma cruzi infected in rat H9C2 cells by DRAQ5 DNA dye based imaging analysis; assay type: functional, organism-based; summary of the method: as §1
[4] = Selectivity index, ratio of cytotoxicity against rat H9C2 cells to IC50 for antitrypanosomal activity against Trypanosoma cruzi infected in rat H9C2 cells; assay type: toxicity, cell-based; conditions: read-out: Selectivity Index
[5] = system: Trypanosoma brucei rhodesiense; assay: Antitrypanosomal activity against blood stream form of Trypanosoma brucei rhodesiense STIB900 after 72 hrs by Alamar blue based fluorometric assay; assay type: functional, organism-based
Trypanosoma cruzi [6] = assay: Antitrypanosomal activity against Trypanosoma cruzi Tulahuen C2C4 trypomastigotes infected in rat L6 cells after 96 hrs by photometric analysis; assay type: functional, organism-based
Leishmania donovani = assay: AntiLeishmanial activity against amastigote form of Leishmania donovani MHOM/ET/67/L82 after 72 hrs by Alamar blue dye based fluorometric analysis; assay type: functional, organism-based
Plasmodium falciparum = assay: Antiplasmodial activity against erythrocytic stage of Plasmodium falciparum after 48 hrs by [3H]-hypoxanthine incorporation assay; assay type: functional, organism-based
[7] = Kinetic solubility of compound at pH 2 to 6.5 by nephelometry; assay type: physicochemical; conditions: buffer, read-out: Kinetic_solubility
[8] = Metabolic stability in human liver microsomes; assay type: ADME, Microsome
[9] = system: Trypanosoma brucei brucei; assay: Antitrypanosomal activity against bloodstream form of Trypanosoma brucei brucei Lister 427; assay type: functional, organism-based
[10] = Selectivity index, ratio of cytotoxicity against human HEK293 cells to IC50 for antitrypanosomal activity against bloodstream form of Trypanosoma brucei brucei Lister 427; assay type: toxicity, cell-based; conditions: read-out: Selectivity Index
Summary of the method: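 Ratio of HEK293 cytotoxicity to the IC50 against free, non-intracellular T. b. brucei parasites. IC50 values are the average of two independent experiments.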

Trypanosoma cruzi [11] = assay: Trypanosomacidal activity against Trypanosoma cruzi strain Y trypomastigotes assessed as reduction in number of infected cells at 0.312 uM measured within first 24 hrs by Hoechst 33342 staining based fluorescence imaging assay; assay type: functional, organism-based
Summary of the method: (§2)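 Time-to-kill assay against intracellular T. cruzi, with test article at 0.312 or 0.078 μM. Controls were benznidazole 20 μM, posaconazole 0.04 μM and DMSO. The number of infected host cells was tracked over time after drug addition.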

Trypanosoma cruzi [12] = assay: Trypanosomacidal activity against Trypanosoma cruzi strain Y trypomastigotes assessed as reduction in number of infected cells at 0.312 uM measured for 24 to 96 hrs by Hoechst 33342 staining based fluorescence imaging assay relative to benznidazole; assay type: functional; summary of the method: as §2
Trypanosoma cruzi [13] = assay: Antitrypanosomal activity against Trypanosoma cruzi Tulahuen C4 infected in mouse 3T3 cells by Hoechst/HCS CellMask green dye based assay; assay type: functional, organism-based; conditions: Tulahuen C4, NIH3T3
[14] = Selectivity index, ratio of cytotoxicity against mouse 3T3 cells to IC50 for antitrypanosomal activity against Trypanosoma cruzi Tulahuen C4 infected in mouse 3T3 cells; assay type: toxicity, cell-based; conditions: read-out: Selectivity Index
Trypanosoma cruzi [15] = assay: Trypanosomacidal activity against Trypanosoma cruzi strain Y trypomastigotes assessed as reduction in number of infected cells at faster rate at 20 uM measured for 24 to 96 hrs by Hoechst 33342 staining based fluorescence imaging assay; assay type: functional, organism-based
[16] = Trypanosoma brucei, BS427, 48 h, read-out: IC50

Row | IC50 [1, 16] [nM] | IC50 (Trypanosoma cruzi [3]) [nM] | SMILES | selectivity ratio at 69 h [2] | selectivity ratio [4] | further results
1 | 50 | – | O=C(NCCn1ccc(-c2cccc(F)c2)n1)N1CCCCC1 | 197 | – | Activity [5]: Active; Activity (Trypanosoma cruzi [6]): Active; Activity (Leishmania donovani): Active; Activity (Plasmodium falciparum): Active
2 | 120 | 130 | O=C(NCCn1ccc(-c2ccccc2Cl)n1)N1CCCCC1 | 361 | 398 | –
3 | 130 | 130 | O=C(NCCn1ccc(-c2cccc(Cl)c2)n1)N1CCCCC1 | 327 | 398 | –
4 | 60 | – | O=C(NCCn1ccc(-c2ccccc2F)n1)N1CCCCC1 | 185 | – | Activity [5]: Active; Activity (Trypanosoma cruzi [6]): Active; Activity (Leishmania donovani): Active; Activity (Plasmodium falciparum): Active
5 | 390 | 630 | O=C(NCCn1ccc(-c2ccccc2)n1)N1CCCCCC1 | 215 | 79 | –
6 | 60 | 250 | O=C(NCCn1ccc(-c2ccccc2)n1)N1CCCCC1 | 1350 | 32 | Activity (Trypanosoma cruzi [11]): Active; solubility kinetic [7]: > 20 µg/mL; Activity [5]: Active; Activity (Trypanosoma cruzi [6]): Active; Activity (Leishmania donovani): Active; Activity (Plasmodium falciparum): Active; fold change (FC) (Trypanosoma cruzi [12]): 36
7 | 1200 | 1000 | O=C(NCCn1ccc(-c2ccc(Cl)cc2)n1)N1CCCCC1 | 35 | 50 | –
8 | 650 | – | O=C(NCCn1ccc(-c2ccccc2)n1)N1CCCC1 | 128 | – | –
9 | 60 | – | O=C(NCCn1ccc(-c2ccc(F)cc2)n1)N1CCCCC1 | 161 | – | Stability [8]: Stable; Activity [5]: Active; Activity (Trypanosoma cruzi [6]): Active; Activity (Leishmania donovani): Active; Activity (Plasmodium falciparum): Active
10 | 640 | 1000 | CC(Cn1ccc(-c2ccccc2)n1)NC(=O)N1CCCCC1 (stereo unspecified) | 131 | 50 | –
11 | 350 | 320 | Cc1ccccc1-c1ccn(CCNC(=O)N2CCCCC2)n1 | 240 | 158 | –
12 | 6600 | 25000 | O=C(NCCn1ccc(-c2ccccc2)n1)N1CCOCC1 | 13 | 2 | –
13 | 230 | 200 | CC(CNC(=O)N1CCCCC1)n1ccc(-c2ccccc2)n1 (stereo unspecified) | 358 | 251 | –
14 | 360 | 320 | Cc1cccc(-c2ccn(CCNC(=O)N3CCCCC3)n2)c1 | 232 | 158 | –

Continued, compound first:

Row | SMILES | IC50 [1, 16] [nM] | IC50 (Trypanosoma cruzi [3]) [nM] | selectivity ratio at 69 h [2] | selectivity ratio [4] | further results
15 | O=C(NCCn1ccc(-c2ccc(F)cc2)n1)N1CC[C@H](F)C1 | 32 | 130 | 2450 | 398 | Activity [5]: Active; Activity (Trypanosoma cruzi [6]): Active; Activity (Leishmania donovani): Active; Activity (Plasmodium falciparum): Active
16 | O=C(NCCn1ccc(-c2ccc(F)cc2F)n1)N1CCCCC1 | 45 | – | 1880 | – | –
17 | O=C(NCCn1ccc(-c2ccc(F)cc2)n1)N1CCCC1 | 75 | 320 | 1060 | 158 | –
18 | O=C(CCn1ccc(-c2ccccc2)n1)Nc1ccccc1 | – | – | – | – | IC50 [1]: Not Active
19 | O=C(NCCn1ccc(-c2ccc(F)c(F)c2)n1)N1CCCC1 | 22 | 100 | 3630 | 501 | solubility kinetic [7]: 12.5 to 25 µg/mL (≈ 39 to 78 µM); Stability [8]: Stable; Activity [5]: Active; Activity (Trypanosoma cruzi [6]): Active; Activity (Leishmania donovani): Active; Activity (Plasmodium falciparum): Active
20 | O=C(NCCn1ccc(-c2ccc(F)cc2)n1)N1CC[C@@H](F)C1 | 86 | 250 | 922 | 200 | –
21 | CC(C)OC(=O)NCCn1ccc(-c2ccccc2)n1 | 1000 | – | 82 | – | –
22 | Cc1ccc(-c2ccn(CCNC(=O)N3CCCCC3)n2)cc1 | 5300 | 10000 | 16 | 5 | –
23 | O=C(NCCn1ccc(-c2ccccc2)n1)N1CC[C@H](F)C1 | 61 | 250 | 1300 | 200 | –
24 | O=S(=O)(NCCn1ccc(-c2ccccc2)n1)c1ccccc1 | – | 50000 | – | 1 | IC50 [1]: Not Active
25 | O=C(NCCn1ccc(-c2ccccc2)n1)N1CC[C@@H](F)C1 | 108 | 790 | 732 | 63 | –
26 | CC(C)(C)C(=O)NCCc1csc(-c2cccc(F)c2)n1 | – | 2300 | – | 27 | IC50 [9]: 800 nM; selectivity ratio [10]: > 96
27 | O=C(NCCn1ccc(-c2ccccc2)n1)C1CCCC1 | 1100 | 3200 | 39 | 16 | –
28 | CCN(CC)C(=O)NCCn1ccc(-c2ccccc2)n1 | 2000 | 3200 | 42 | 16 | –
29 | O=C(NCCn1ccc(-c2ccc(F)c(F)c2)n1)N1CCCCC1 | 27 | – | 2910 | – | IC50 (Trypanosoma cruzi [13]): 119 nM; selectivity ratio [14]: 616
30 | COc1ccc(-c2ccn(CCNC(=O)N3CCCCC3)n2)cc1 | 7100 | 25000 | 12 | 2 | –
31 | O=C(Cn1ccnc1[N+](=O)[O-])NCc1ccccc1 | – | – | – | – | Activity (Trypanosoma cruzi [15]): Active
32 | O=C(NCCn1ccc(-c2ccccc2)n1)c1ccccc1 | 610 | 50000 | 102 | 1 | –
33 | CC(C)NC(=O)NCCn1ccc(-c2ccccc2)n1 | 7500 | – | 11 | – | –
34 | O=C(NCCn1ccc(-c2ccc(F)c(F)c2)n1)N1CC[C@@H](F)C1 | 16 | 100 | 4840 | 501 | Activity [5]: Active; Activity (Trypanosoma cruzi [6]): Active; Activity (Leishmania donovani): Active; Activity (Plasmodium falciparum): Active
35 | N#Cc1cccc(-c2ccn(CCNC(=O)N3CCCCC3)n2)c1 | 350 | 400 | 236 | 126 | –
36 | COc1cccc(-c2ccn(CCNC(=O)N3CCCCC3)n2)c1 | 1200 | 4000 | 67 | 13 | –
37 | N#Cc1ccccc1-c1ccn(CCNC(=O)N2CCCCC2)n1 | 4700 | 13000 | 18 | 4 | –
38 | N#Cc1ccc(-c2ccn(CCNC(=O)N3CCCCC3)n2)cc1 | – | 40000 | – | 1 | –
39 | c1ccc(CNCCn2ccc(-c3ccccc3)n2)cc1 | – | – | – | – | IC50 [1]: Not Active
40 | COc1ccccc1-c1ccn(CCNC(=O)N2CCCCC2)n1 | 2600 | – | 32 | – | –
